Test results taken from ChEMBL document CHEMBL1149173, “Design, synthesis, and biological evaluation of hybrid molecules containing alpha-methylene-gamma-butyrolactones and polypyrrole minor groove binders” (J Med Chem, 2004).

Legend:
Format in all cases: functional, cell-based
MOLT-4 = assay: Inhibitory concentration required to inhibit human T-lymphoblast Molt4 cells proliferation
How it was run: (§1)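 Human T-lymphocyte cells seeded at 300000–500000 cells/mL and mixed 1:1 with serial compound dilutions. Incubated 3 days at 37 °C, then cell number counted with a Coulter counter. IC50 taken as the concentration giving 50% inhibition of proliferation, as mean ± SE from dose–response curves of at least three independent experiments.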

FM3A = assay: Inhibitory concentration required to inhibit murine mammary carcinoma FM3A cells proliferation; conditions: Mus musculus
How it was run: (§2)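 Murine cells were suspended at 300000–500000 cells/mL and added 1:1 to wells holding serial dilutions of compound. Cells were counted by Coulter counter after 2 days at 37 °C. IC50 is the concentration inhibiting cell proliferation by 50%, given as mean ± SE from dose–response curves of at least three independent experiments.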

CCRF-CEM = assay: Inhibitory concentration required to inhibit human T-lymphoblast CEM cells proliferation; how it was run: as §1
L1210 = assay: Inhibitory concentration required to inhibit murine leukemia L1210 cells proliferation; conditions: Mus musculus; how it was run: as §2

IC50 (MOLT-4) [µM] | IC50 (CCRF-CEM) [µM] | IC50 (L1210) [µM] | SMILES | IC50 (FM3A) [µM]
46.9 | 57.9 | 13 | C=C1CC(COc2cc(C(=O)O)n(C)n2)(c2ccc(Cl)cc2)OC1=O (stereo unspecified) | 99.2
9.4 | 18.5 | 14.8 | C=C1CC(COc2cc(C(=O)O)n(C)n2)(c2ccc(-c3ccccc3)cc2)OC1=O (stereo unspecified) | 42
189 | 174 | 107 | C=C1CC(COc2cc(C(=O)O)n(C)n2)(c2ccccc2)OC1=O (stereo unspecified) | 189
746 | 402 | 522 | C=C1CC(C)(COc2cc(C(=O)O)n(C)n2)OC1=O (stereo unspecified) | 755
